According to ChEMBL document CHEMBL4819084, “Discovery of 3,5-dimethylisoxazole derivatives as novel, potent inhibitors for bromodomain and extraterminal domain (BET) family” (Bioorg Med Chem, 2021):
Active and inactive are the calls of the source. The calls are words filed in the database; no cut-off is given here.

Experiments:
U-266 [1] = assay: Induction of apoptosis in human U-266 cells assessed as late apoptotic cells at 1 uM incubated for 48 hrs by Annexin-V/FITC and PI staining based flow cytometry analysis (reference value: 0.032 %); type: functional
In short: (§1)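 U266 cells seeded at 1 × 10⁵ per 2 mL well in six-well plates and exposed to 1, 2 or 8 μM for 48 h. Cells collected, washed twice in cold PBS and resuspended in binding buffer. Annexin V-FITC added for 15 min, then PI for 5 min, both at 37 °C in the dark. Analysed by flow cytometry.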

[2] = molecular target: T1, Bromodomain-containing protein 4 (Homo sapiens, UniProt O60885); assay: Potency index, ratio of 6-(3,5-Dimethylisoxazol-4-yl)-1-methyl-4-phenyl-3,4-dihydroquinazolin-2(1H)-one IC50 to test compound IC50 for inhibition of BRD4-BD1 (unknown origin)
U-266 [3] = assay: Induction of apoptosis in human U-266 cells assessed as necrotic cells at 2 uM incubated for 48 hrs by Annexin-V/FITC and PI staining based flow cytometry analysis (reference value: 5.99 %); type: functional; in short: as §1
MCF7 = assay: Antiproliferative activity against human MCF7 cells assessed as inhibition of cell proliferation at 2 uM incubated for 48 hrs by MTT assay relative to control; type: functional
In short: (§2)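 Cryopreserved cells thawed at 37 °C, cultured one day, then seeded at 5000–10,000 cells/well in 96-well plates and left overnight to attach. Compound added at a single concentration or as a gradient series and incubated 48 h. MTT solution added and absorbance read.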

HepG2 [4] = assay: Antiproliferative activity against human HepG2 cells assessed as inhibition of cell proliferation incubated for 48 hrs by MTT assay; type: functional, cell-based; settings: HepG2, 48 h; in short: as §2
U-266 [5] = assay: Antiproliferative activity against human U-266 cells assessed as inhibition of cell proliferation incubated for 48 hrs by MTT assay; type: functional, cell-based; settings: U-266, 48 h; in short: as §2
U-266 [6] = assay: Induction of apoptosis in human U-266 cells assessed as viable cells at 8 uM incubated for 48 hrs by Annexin-V/FITC and PI staining based flow cytometry analysis (reference value: 92.6 %); type: functional; settings: read-out: Activity; in short: as §1
U-266 [7] = assay: Induction of apoptosis in human U-266 cells incubated for 48 hrs by Annexin-V/FITC and PI staining based flow cytometry analysis; type: functional, cell-based; settings: dose 1-8 µM; in short: as §1
U-266 [8] = assay: Induction of apoptosis in human U-266 cells assessed as early apoptotic cells at 8 uM incubated for 48 hrs by Annexin-V/FITC and PI staining based flow cytometry analysis (reference value: 1.36 %); type: functional; in short: as §1
U-266 [9] = assay: Induction of apoptosis in human U-266 cells assessed as viable cells at 1 uM incubated for 48 hrs by Annexin-V/FITC and PI staining based flow cytometry analysis (reference value: 92.6 %); type: functional; settings: read-out: Activity; in short: as §1
U-266 [10] = assay: Induction of apoptosis in human U-266 cells assessed as necrotic cells at 8 uM incubated for 48 hrs by Annexin-V/FITC and PI staining based flow cytometry analysis (reference value: 5.99 %); type: functional; in short: as §1
U-266 [11] = assay: Induction of apoptosis in human U-266 cells assessed as early apoptotic cells at 2 uM incubated for 48 hrs by Annexin-V/FITC and PI staining based flow cytometry analysis (reference value: 1.36 %); type: functional; in short: as §1
CT26 [12] = assay: Antiproliferative activity against […] assessed as inhibition of cell proliferation incubated for 48 hrs by MTT assay; type: functional, cell-based; settings: Mus musculus, CT26, 48 h; in short: as §2
HCT-116 = assay: Antiproliferative activity against human HCT-116 cells assessed as inhibition of cell proliferation at 2 uM incubated for 48 hrs by MTT assay relative to control; type: functional; in short: as §2
U-266 [13] = assay: Induction of apoptosis in human U-266 cells assessed as nucleus condensation at 1 to 8 uM incubated for 48 hrs by DAPI staining based fluorescence microscopic analysis; type: functional, cell-based; settings: dose 1-8 µM
In short: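 U266 cells plated at 20000 cells/well in 12-well plates overnight, then treated at 1, 2 and 8 μM for 48 h. After a PBS wash, cells were stained with DAPI for 5 min, washed again and imaged under a fluorescence microscope for nuclear condensation.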

HepG2 [14] = assay: Antiproliferative activity against human HepG2 cells assessed as inhibition of cell proliferation at 2 uM incubated for 48 hrs by MTT assay relative to control; type: functional; in short: as §2
U-266 [15] = assay: Induction of cell cycle arrest in human U-266 cells assessed as increase in accumulation at G0/G1 phase at 1 to 2 uM incubated for 48 hrs by PI staining based flow cytometry analysis; type: functional; settings: dose 1-2 µM
In short: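 U266 cells seeded at 1 × 10⁵ per 2 mL well in six-well plates and treated at 1 and 2 μM for 48 h. Cells harvested, fixed in 70% ethanol on ice for 30 min and washed in PBS. Stained with PI (0.05 mg/mL) plus RNaseA (0.5 mg/mL) for 30 min at room temperature in the dark, then analysed by flow cytometry for cycle distribution.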

U-266 [16] = assay: Induction of apoptosis in human U-266 cells assessed as necrotic cells at 1 uM incubated for 48 hrs by Annexin-V/FITC and PI staining based flow cytometry analysis (reference value: 5.99 %); type: functional; in short: as §1
[17] = molecular target: T1, Bromodomain-containing protein 4; assay: Inhibition of BRD4-BD1 (unknown origin) preincubated for 15 mins followed by substrate addition and measured after 1 hr
CT26 [18] = assay: Antiproliferative activity against […] assessed as inhibition of cell proliferation at 2 uM incubated for 48 hrs by MTT assay relative to control; type: functional; settings: Mus musculus; in short: as §2
U-266 [19] = assay: Antiproliferative activity against human U-266 cells assessed as inhibition of cell proliferation at 0.1 uM incubated for 48 hrs by MTT assay relative to control; type: functional; in short: as §2
U-266 [20] = assay: Induction of apoptosis in human U-266 cells assessed as late apoptotic cells at 2 uM incubated for 48 hrs by Annexin-V/FITC and PI staining based flow cytometry analysis (reference value: 0.032 %); type: functional; in short: as §1
U-266 [21] = assay: Induction of apoptosis in human U-266 cells assessed as late apoptotic cells at 8 uM incubated for 48 hrs by Annexin-V/FITC and PI staining based flow cytometry analysis (reference value: 0.032 %); type: functional; in short: as §1
[22] = Cytotoxicity against human MCF-10A cells assessed as inhibition of cell proliferation at 2 uM incubated for 48 hrs by MTT assay; type: cell-based; in short: as §2
U-266 [23] = assay: Induction of apoptosis in human U-266 cells assessed as viable cells at 2 uM incubated for 48 hrs by Annexin-V/FITC and PI staining based flow cytometry analysis (reference value: 92.6 %); type: functional; settings: read-out: Activity; in short: as §1
U-266 [24] = assay: Induction of apoptosis in human U-266 cells assessed as early apoptotic cells at 1 uM incubated for 48 hrs by Annexin-V/FITC and PI staining based flow cytometry analysis (reference value: 1.36 %); type: functional; in short: as §1

Cc1noc(C)c1-c1ccc2c(c1)C(c1ccccc1)N(CCCCN1CCN(c3ccc4nnc(Cl)n4n3)CC1)C(=O)N2C (stereo unspecified)
Activity (U-266 [1]): 1.23% | Ratio IC50 [2]: 8 | Activity (U-266 [3]): 4.6% | inhibition at 2 µM (MCF7): 35.5% | IC50 (HepG2 [4]): 16.7 µM | IC50 (U-266 [5]): 2.11 µM | viability at 8 µM (U-266 [6]): 65.4% | Activity (U-266 [7]): Dose-Dependent Effect | Activity (U-266 [8]): 22.7% | viability at 1 µM (U-266 [9]): 82.6% | Activity (U-266 [10]): 5.11% | Activity (U-266 [11]): 14.8% | IC50 (CT26 [12]): 15.8 µM | inhibition at 2 µM (HCT-116): 61.8% | Activity (U-266 [13]): Active | inhibition at 2 µM (HepG2 [14]): 46.7% | Activity (U-266 [15]): Active | Activity (U-266 [16]): 3.06% | IC50 [17]: 0.003 µM | inhibition at 2 µM (CT26 [18]): 41% | inhibition at 0.1 µM (U-266 [19]): 52.3% | Activity (U-266 [20]): 2.91% | Activity (U-266 [21]): 6.75% | inhibition at 48 h, 2 µM [22]: 11.6% | viability at 2 µM (U-266 [23]): 77.6% | Activity (U-266 [24]): 13.2%
